This note sets out measurements from ChEMBL document CHEMBL1153312, “Discovery of substituted 2,4,4-triarylimidazoline derivatives as potent and selective neuropeptide Y Y5 receptor antagonists” (Bioorg Med Chem Lett, 2009).

The target of data set [1] is T1, Neuropeptide Y receptor type 5 (Homo sapiens, UniProt Q15761).
T1 sequence (Q15761 whole entry): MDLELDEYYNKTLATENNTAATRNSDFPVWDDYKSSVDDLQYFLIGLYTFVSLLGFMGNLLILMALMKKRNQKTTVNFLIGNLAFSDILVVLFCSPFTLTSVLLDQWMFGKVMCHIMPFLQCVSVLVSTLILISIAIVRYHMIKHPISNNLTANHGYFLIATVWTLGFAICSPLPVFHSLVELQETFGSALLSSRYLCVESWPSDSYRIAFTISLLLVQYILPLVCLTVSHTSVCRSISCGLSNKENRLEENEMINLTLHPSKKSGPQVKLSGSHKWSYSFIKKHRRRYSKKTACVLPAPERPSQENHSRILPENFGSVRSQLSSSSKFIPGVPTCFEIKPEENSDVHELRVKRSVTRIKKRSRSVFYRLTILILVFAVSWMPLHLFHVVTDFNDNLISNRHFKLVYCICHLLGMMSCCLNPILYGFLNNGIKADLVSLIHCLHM
Kind of data set: Displacement of [125I]PYY from human recombinant neuropeptide Y5 receptor expressed in thymidine kinase-deficient mouse LM cells. The data set is classed as cell-based. The essentials: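 [125I]PYY displacement in membranes of LMtk- cells expressing recombinant human Y5 receptor; IC50 determined.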

Data set [2] in a line: Drug level in Sprague-Dawley rat cerebrospinal fluid at 10 mg/kg, po after 2 hrs. The data set is classed as ADME, organism-based. Further details: dose 10 mg/kg, route oral. To be noted: read-out: Drug uptake. The essentials:
(§1)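 Rats dosed orally at 10 mg/kg; plasma, brain (nmol/g) and CSF levels measured 2 h post-dose. Brain-to-plasma and CSF-to-brain ratios were calculated from these levels.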

Data set [3] is described as follows: Ratio of drug level in brain to plasma of Sprague-Dawley rat at 10 mg/kg, po after 2 hrs. The data set is classed as ADME, organism-based. Further details: dose 10 mg/kg, route oral. To be noted: read-out: BPR. The essentials:
as §1

Data set [4] is described as follows: Plasma concentration in Sprague-Dawley rat at 10 mg/kg, po after 2 hrs. The data set is classed as ADME, organism-based. Further details: dose 10 mg/kg, route oral. The essentials: as §1
Data set [5] in a line: Ratio of drug level in cerebrospinal fluid to brain of Sprague-Dawley rat at 10 mg/kg, po after 2 hrs. Type of data set: ADME, organism-based, CSF/Brain. Set-up: dose 10 mg/kg, route oral. The settings on record: in vivo. The essentials: as §1
Data set [6] relates to Brain. Kind of data set: Drug level in Sprague-Dawley rat brain at 10 mg/kg, po after 2 hrs. The data set is classed as ADME, organism-based. Set-up: dose 10 mg/kg, route oral. To be noted: in vivo. In outline: as §1
For data set [7], the target named is T2, Neuropeptide Y receptor type 2 (Homo sapiens) (UniProt P49146).
T2 sequence (whole entry): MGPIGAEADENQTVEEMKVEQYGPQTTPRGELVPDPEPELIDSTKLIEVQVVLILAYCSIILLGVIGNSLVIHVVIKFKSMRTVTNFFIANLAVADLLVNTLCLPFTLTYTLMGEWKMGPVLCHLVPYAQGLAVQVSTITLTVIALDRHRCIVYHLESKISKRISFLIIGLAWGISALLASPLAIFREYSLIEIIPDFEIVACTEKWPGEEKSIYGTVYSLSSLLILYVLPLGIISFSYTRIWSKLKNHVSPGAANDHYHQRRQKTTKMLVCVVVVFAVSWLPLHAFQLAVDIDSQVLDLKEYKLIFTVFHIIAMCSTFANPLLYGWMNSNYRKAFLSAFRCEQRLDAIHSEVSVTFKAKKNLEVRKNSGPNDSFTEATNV
Kind of data set: Binding affinity to human neuropeptide Y2 receptor.

The target in data set [8] is Neuropeptide Y receptor type 4 (Homo sapiens) (UniProt P50391). Kind of data set: Binding affinity to human neuropeptide Y4 receptor.
Data set [9] has as its system Rattus norvegicus. Kind of data set: Inhibition of D-Trp34NPY-induced food intake in Sprague-Dawley rat at 3 mg/kg, po administered 2 hrs before D-Trp34NPY challenge measured for 2 hrs. Further details: scale not given: the % may be the effect or the level left. The data set is classed as functional. In outline:
(§2)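 Oral dosing 2 h before third-ventricle injection of D-Trp34NPY, with artificial CSF as vehicle control. Cumulative food intake was recorded over the following 2 h. Data are mean ± SEM, n = 7–8, with P < 0.05 versus the agonist-only group.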

Data set [10] deals with T1, Neuropeptide Y receptor type 5. Kind of data set: Antagonist activity at human recombinant neuropeptide Y5 receptor expressed in thymidine kinase-deficient mouse LM cells assessed as inhibition of neuropeptide-induced increase in intracellular calcium level. The data set is classed as functional, cell-based.
Data set [11] deals with Rattus norvegicus. Kind of data set: Inhibition of D-Trp34NPY-induced food intake in Sprague-Dawley rat at 30 mg/kg, po administered 2 hrs before D-Trp34NPY challenge measured for 2 hrs. Type of data set: functional. Further details: scale not given: the % may be the effect or the level left. The essentials:
as §2

Data set [12] concerns Rattus norvegicus. Kind of data set: Inhibition of D-Trp34NPY-induced food intake in Sprague-Dawley rat at 10 mg/kg, po administered 2 hrs before D-Trp34NPY challenge measured for 2 hrs. Type of data set: functional. Further details: scale not given: the % may be the effect or the level left. In outline: as §2
The target in data set [13] is T3, Neuropeptide Y receptor type 1 (Homo sapiens) (UniProt P25929).
T3 sequence (whole entry): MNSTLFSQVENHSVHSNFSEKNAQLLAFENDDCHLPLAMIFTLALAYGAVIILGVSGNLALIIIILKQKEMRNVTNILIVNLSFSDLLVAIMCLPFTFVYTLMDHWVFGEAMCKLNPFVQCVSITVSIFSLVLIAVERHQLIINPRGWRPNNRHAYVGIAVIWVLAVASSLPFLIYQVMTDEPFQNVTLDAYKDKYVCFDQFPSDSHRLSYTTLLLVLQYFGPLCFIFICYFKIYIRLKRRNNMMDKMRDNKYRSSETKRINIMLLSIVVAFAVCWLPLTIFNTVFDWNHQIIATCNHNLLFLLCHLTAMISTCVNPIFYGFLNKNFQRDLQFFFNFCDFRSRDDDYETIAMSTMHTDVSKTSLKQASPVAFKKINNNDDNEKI
Kind of data set: Binding affinity to human neuropeptide Y1 receptor.

Sequence of Neuropeptide Y receptor type 4 (Homo sapiens) (P50391 whole entry): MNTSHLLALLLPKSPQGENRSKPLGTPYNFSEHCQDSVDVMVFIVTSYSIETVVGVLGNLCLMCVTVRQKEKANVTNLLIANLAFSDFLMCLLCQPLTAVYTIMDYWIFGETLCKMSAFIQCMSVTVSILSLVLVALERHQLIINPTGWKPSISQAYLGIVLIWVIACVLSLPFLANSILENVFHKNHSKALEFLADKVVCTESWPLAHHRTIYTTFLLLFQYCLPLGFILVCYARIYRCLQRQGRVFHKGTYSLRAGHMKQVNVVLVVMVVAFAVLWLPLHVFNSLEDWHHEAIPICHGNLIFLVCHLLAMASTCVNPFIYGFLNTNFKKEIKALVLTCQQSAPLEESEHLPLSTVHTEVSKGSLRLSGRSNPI

On to `Fc1ccc(C2(c3ccc(F)cc3)CNC(c3cccc(Br)c3)=N2)cc1`, for which, in data set [1], the IC50 amounted to 4.8 nM.

On to `Fc1ccc(C2(c3ccc(F)cc3)CNC(c3cccc(Cl)c3)=N2)cc1`, for which, in data set [1], the IC50 worked out at 5.4 nM.

Turning to `N#Cc1cccc(C2=NC(c3ccc(F)cc3)(c3ccc(F)cc3)CN2)n1`, the IC50 in [1] was found to be 39 nM.

`CS(=O)(=O)c1cccc(C2=NC(c3ccc(F)cc3)(c3ccc(F)cc3)CN2)c1`: the IC50 in [1] was 9.2 nM.

As for `Fc1ccc(C2(c3ccc(F)cc3)CNC(c3cccnn3)=N2)cc1`, the IC50 in data set [1] worked out at 560 nM.

Regarding `Fc1ccc(C2(c3ccc(F)cc3)CNC(c3ccccc3Cl)=N2)cc1`, the IC50 in [1] stood at 630 nM.

Take `N#Cc1ccnc(C2=NC(c3ccc(F)cc3)(c3ccc(F)cc3)CN2)c1`: the concentration at 2 h in [2] turned out to be 25 nM; in [4], 1300 nM. In data set [3], the Kp at 2 h was 4.9. Further, the IC50 in [1] was determined as 2 nM. The Ratio in data set [5] stood at 0.004. Further, in data set [6], the Drug uptake is 6.4 nmol/g.

For `Fc1ccc(C2(c3ccc(F)cc3)CNC(c3cncnc3)=N2)cc1`, the IC50 in [1] worked out at 47 nM.

On to `Fc1ccc(C2(c3ccc(F)cc3)CNC(c3cccnc3)=N2)cc1`, for which, in [1], the IC50 was found to be 7.2 nM.

Consider `Fc1ccc(C2(c3ccc(F)cc3)CNC(c3ccsc3)=N2)cc1`, for which the IC50 in data set [1] stood at 93 nM.

Take `COc1cccc(C2=NC(c3ccc(F)cc3)(c3ccc(F)cc3)CN2)c1`: in data set [1], the IC50 stood at 51 nM.

As to `c1ccc(C2=NC(c3ccccc3)(c3ccccc3)CN2)cc1`, in [1], the IC50 amounted to 54 nM.

On to `CC(=O)c1cccc(C2=NC(c3ccc(F)cc3)(c3ccc(F)cc3)CN2)c1`, for which, in [1], the IC50 was found to be 44 nM.

In the case of `Fc1ccc(C2(c3ccc(F)cc3)CNC(c3ccccc3)=N2)cc1`, the IC50 in data set [1] turned out to be 32 nM.

`O=[N+]([O-])c1cccc(C2=NC(c3ccc(F)cc3)(c3ccc(F)cc3)CN2)c1`: the IC50 in [1] was 4.3 nM.

For `COC(=O)c1cccc(C2=NC(c3ccc(F)cc3)(c3ccc(F)cc3)CN2)c1`, the IC50 in data set [1] stood at 270 nM.

`Fc1ccc(C2(c3ccc(F)cc3)CNC(c3cccc(C(F)(F)F)c3)=N2)cc1`: in [1], the IC50 amounted to 6.2 nM.

For the molecule `N#Cc1cc(C2=NC(c3ccc(F)cc3)(c3ccc(F)cc3)CN2)ccn1`, the half-maximal inhibitory concentration (IC50) in [1] came to 4.8 nM.

As for `N#Cc1cncc(C2=NC(c3ccc(F)cc3)(c3ccc(F)cc3)CN2)c1`, the 50% inhibitory concentration (IC50) in [1] is 17 nM.

Regarding `Fc1ccc(C2(c3ccc(F)cc3)CNC(c3cnccn3)=N2)cc1`, the concentration at 2 h in data set [2] was found to be 64 nM; in data set [4], 1200 nM. Also, the Kp at 2 h in [3] was found to be 4.9. Further, the Activity in [7] is more than 10 µM; in data set [8] it was more than 10 µM; in data set [9] it was 20%; in data set [11], 60%; in data set [12], 42%; in [13] it was more than 10 µM. For the same molecule, the IC50 came out at 4.3 nM in [1] and 2.4 nM in data set [10]. The Ratio in data set [5] is on record as 0.01. This molecule also registered a Drug uptake in data set [6] of 5.9 nmol/g.

`Fc1ccc(C2(c3ccc(F)cc3)CNC(c3ccncc3)=N2)cc1`: in data set [1], the IC50 is 160 nM.

Turning to `Fc1ccc(C2(c3ccc(F)cc3)CNC(c3cccs3)=N2)cc1`, the IC50 in data set [1] turned out to be 54 nM.

On to `Fc1ccc(C2(c3ccc(F)cc3)CNC(c3cccc(F)c3)=N2)cc1`, for which, in [1], the IC50 was determined as 10 nM.

As to `O=c1cccc(C2=NC(c3ccc(F)cc3)(c3ccc(F)cc3)CN2)[nH]1`, the half-maximal inhibitory concentration (IC50) in [1] is 8.1 nM.

For `Fc1ccc(C2(c3ccc(F)cc3)CNC(c3ccccn3)=N2)cc1`, the IC50 in data set [1] stood at 160 nM.

In the case of `N#Cc1cccc(C2=NC(c3ccc(F)cc3)(c3ccc(F)cc3)CN2)c1`, the concentration at 2 h amounted to 27 nM in [2] and 1400 nM in [4]. Further, in [3], the Kp at 2 h worked out at 5.8. In addition, in data set [1], the IC50 is 2.7 nM. The Ratio in data set [5] turned out to be 0.003. In data set [6], the Drug uptake is listed as 8.1 nmol/g.

Turning to `O=Cc1cccc(C2=NC(c3ccc(F)cc3)(c3ccc(F)cc3)CN2)c1`, the 50% inhibitory concentration (IC50) in data set [1] stood at 8.7 nM.

With `CN(C)c1cccc(C2=NC(c3ccc(F)cc3)(c3ccc(F)cc3)CN2)c1`, the half-inhibitory concentration (IC50) in data set [1] is more than 1000 nM.

With `Fc1ccc(C2(c3ccc(F)cc3)CNC(c3ccc(C(F)(F)F)cc3)=N2)cc1`, the 50% inhibitory concentration (IC50) in [1] was 160 nM.

In the case of `Nc1cccc(C2=NC(c3ccc(F)cc3)(c3ccc(F)cc3)CN2)c1`, the IC50 in data set [1] turned out to be 300 nM.

As for `Fc1ccc(C2(c3ccc(F)cc3)CNC(c3ncccn3)=N2)cc1`, the 50% inhibitory concentration (IC50) in data set [1] was 350 nM.

Regarding `OCc1cccc(C2=NC(c3ccc(F)cc3)(c3ccc(F)cc3)CN2)c1`, in data set [1], the IC50 was 59 nM.

With `Cc1cccc(C2=NC(c3ccc(F)cc3)(c3ccc(F)cc3)CN2)c1`, the IC50 in [1] was 30 nM.

For the molecule `Fc1ccc(C2(c3ccc(F)cc3)CNC(c3ccc(Cl)cc3)=N2)cc1`, the IC50 in data set [1] is 130 nM.
